Compound activity (PubChem BioAssay)
MrgX1 allo act: positive allosteric modulators of MrgX1, primary screen, HEK293 cells, Fluo-4 calcium flux; AID 588675, 2011; B-score at 10 µM; 0.63% of 310,000 active; Mas-related G-protein coupled receptor member X1 (Homo sapiens), Q96LB2; FDSS; hits give high values;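 active means plate-corrected calcium response at least 3 library SD above typical, normal starting fluorescence, not activating the receptor alone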;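 further: compound read alongside a low EC10 to EC30 dose of BAM8-22 agonist; peak minus trough fluorescence over baseline measured at the second addition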
Target sequence (Q96LB2 whole entry, looked up): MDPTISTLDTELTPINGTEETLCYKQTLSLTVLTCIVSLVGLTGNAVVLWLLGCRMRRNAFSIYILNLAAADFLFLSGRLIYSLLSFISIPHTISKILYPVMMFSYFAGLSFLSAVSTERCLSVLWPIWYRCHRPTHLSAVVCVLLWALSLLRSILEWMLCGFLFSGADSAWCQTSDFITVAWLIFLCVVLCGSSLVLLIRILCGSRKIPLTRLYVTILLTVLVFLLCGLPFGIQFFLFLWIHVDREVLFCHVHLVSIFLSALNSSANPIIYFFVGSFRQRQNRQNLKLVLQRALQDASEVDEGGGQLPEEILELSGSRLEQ
RGS4 pot: RGS4 potentiators or activators, primary screen, cell-based, HEK293 M3R inducible RGS4, calcium flux | carbachol calcium flux Fluo4; hits give low values | B-score at 10 µM | 0.92% of 310,000 active | AID 463111, 2010;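 active means B-score of the integrated calcium signal more than 4 SD below the library mean, with starting fluorescence not abnormally high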;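 further: negative B-score means reduced calcium response which marks RGS4 activation or potentiation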
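Material: M3R-expressing HEK293 line, RGS4 induced by doxycycline | Schedule: Overnight RGS4 induction, 30 min dye load 37 °C, 20 min compound RT | Measured by: Fluo4 fluorescence kinetic imaging of calcium | Read-out: Integrated calcium ratio converted to B score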
MrgX1 antag: antagonists of human MrgX1 receptor, primary screen, HEK293 cells, Fluo-4 calcium flux | Mas-related G-protein coupled receptor member X1 (Homo sapiens), Q96LB2 | BAM8-22 antagonism; hits give low values | B-score at 10 µM | 1.3% of 310,000 active | AID 588676, 2011;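 active means calcium-response B-score plate-corrected more than 3 library SD below zero, starting fluorescence within 5 deviations, no agonist response on first addition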;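 further: peak minus trough fluorescence over baseline after final BAM8-22 challenge near maximal dose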
MrgX1 ag: agonists of human MrgX1 receptor, primary screen, HEK293 cells, Fluo-4 calcium flux; Mas-related G-protein coupled receptor member X1 (Homo sapiens), Q96LB2; Fluo-4 calcium fluorescence, agonist mode; hits give high values; B-score at 10 µM; 0.44% of 310,000 active; AID 588627, 2011;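 active means calcium response B-score plate-corrected fluorescence ratio at least 3 library SD, with starting fluorescence B-score inside 5 SD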
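Material: MrgX1-expressing HEK293 cells / Dosing: compound as first of three additions / Incubation: overnight seeding, then 1 h dark dye loading / Signal: Fluo-4 NW calcium fluorescence / Evaluation: B-scored fluorescence response ratio / Benchmarks: positive and negative control wells on each plate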
RGS4 inh: RGS4 inhibitors, primary screen, cell-based, HEK293 M3R inducible RGS4, calcium flux; Fluo-4 calcium flux; hits give high values; triggered by carbachol at its EC20; Regulator of G-protein signaling 4 (Homo sapiens), P49798; 0.45% of 310,000 active; B-score at 10 µM;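 active means B-score, a plate-corrected calcium signal, over three deviations above library mean, with baseline fluorescence within five deviations of library mean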;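 further: RGS4 expression induced by doxycycline in cells with stable M3 receptor; B-score is computed from the integrated fluorescence ratio over baseline after carbachol; higher B-score means a larger calcium signal and so more RGS4 inhibition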
Target sequence (P49798 whole entry, looked up): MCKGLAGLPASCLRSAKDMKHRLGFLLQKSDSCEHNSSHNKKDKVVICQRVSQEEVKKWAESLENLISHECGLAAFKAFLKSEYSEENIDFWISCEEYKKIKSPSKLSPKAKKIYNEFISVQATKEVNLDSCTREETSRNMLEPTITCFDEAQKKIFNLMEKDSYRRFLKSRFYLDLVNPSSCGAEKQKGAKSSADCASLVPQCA
MrgX1 antag conf: MrgX1 receptor antagonists, duplicate retest, confirmation, HEK293 cells, Fluo-4 calcium flux; shares compounds with MrgX1 antag; BAM8-22 calcium flux; hits give low values; remaining BAM8-22 calcium response % of control (hits give low values), % at 10 µM; 19% of 2,300 active; AID 602420, 2012;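 active means remaining agonist calcium response no higher than 100% minus 3 SD of agonist-only control wells, with starting fluorescence near control levels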;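 further: agonist BAM8-22 given at a near maximal EC90 to ECmax level; peak minus minimum fluorescence divided by baseline after agonist addition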
HEK293 Ca flux: nonspecific calcium signal in parental HEK293, confirmation, counter-screen for MrgX1 antagonist project, parental HEK293 cells, Fluo-4 calcium flux | fluorescence ratio F(max-min)/F0 at 10 µM | 2% of 4,000 active | Fluo-4 calcium fluorescence, FDSS | shares compounds with MrgX1 antag | AID 624111, 2012;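 active means duplicate-averaged calcium fluorescence ratio at least three times the standard deviation of buffer wells, a nonspecific response in parental cells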
HEK293 Ca counter: calcium response in parental HEK293 cells, primary screen, counter-screen for MrgX1 allosteric activator project, cell-based, Fluo-4 calcium flux, duplicate. Fluo-4 fluorescence ratio; hits give high values. shares compounds with MrgX1 antag. 0.4% of 4,000 active. fluorescence ratio F(max-min)/F0 at 10 µM;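 active means calcium fluorescence ratio, averaged over duplicates, at least 3 SD of the buffer-well ratio, meaning a nonspecific response in receptor-free cells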;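 further: untransfected parental HEK293 lacking MrgX1 used as counterscreen for MrgX1 allosteric activators; fluorescence change taken during the second addition on a kinetic imager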
HEK293 Ca cntr2: calcium response in parental HEK293 cells, primary screen, counter-screen for MrgX1 agonist project, cell-based, Fluo-4 calcium flux, duplicate, agonist mode; shares compounds with MrgX1 antag; Fluo-4 calcium fluorescence (FDSS); hits give high values; fluorescence ratio F(max-min)/F0 at 10 µM; 8.7% of 4,000 active;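 active means calcium fluorescence ratio at least three times the spread of buffer wells, meaning a non-specific response in parental cells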
Numbers without * were called inactive; i = inactive; . = not tested or not shown. Most compounds without a hit are left out; they make up all but 3.5% or so of the library.

SMILES	MrgX1 allo act	RGS4 pot	MrgX1 antag	MrgX1 ag	RGS4 inh	MrgX1 antag conf	HEK293 Ca flux	HEK293 Ca counter	HEK293 Ca cntr2
COc1ccc(OCC(=O)Nc2cccc(C(C)=O)c2)cc1	i	i	-6.3*	i	i	i	i	i	i
CC(C)CC(=O)/C(=C/c1ccc(N(C)C)cc1)n1cncn1	i	i	i	i	i	.	.	.	.
CCN(CC)c1ccc(NS(=O)(=O)c2ccc(OC)cc2)cc1	i	i	i	i	i	.	.	.	.
CCc1ccccc1NC(=O)CSc1nnc(-c2ccco2)n1N	i	i	-6.7*	i	i	i	i	i	i
COc1cccc(CNc2nc(SC)ncc2CO)c1	i	i	-4.8*	i	i	80%*	i	i	i
S=C(Nc1cccc2ccccc12)NC1CCCCC1	i	i	-5.4*	i	i	i	i	i	i
O=C(/C=C/c1ccc([N+](=O)[O-])s1)N1CCCCC1	i	i	i	i	i	.	.	.	.
COc1ccc(OC)c2sc(NC(=O)c3ccc(Cl)s3)nc12	i	i	-5*	i	i	i	i	i	i
Cc1ccc2nc(-c3ccc(NC(=O)CSc4ccccc4)cc3)[nH]c2c1	i	i	-5.3*	i	i	i	i	i	i
CN(C)c1nc(SCc2ccccc2)nc(N2CCOCC2)n1	i	i	-6.4*	i	i	i	i	i	i
CN1CCN(S(=O)(=O)c2cccc(C(=O)Nc3sc4c(c3-c3nc5ccccc5[nH]3)CCCC4)c2)CC1	i	i	-5.5*	i	i	55%*	i	i	i
Cc1cc(NC(=O)c2cc(-c3ccccc3Cl)nc3ccccc23)no1	i	i	i	i	i	.	.	.	.
O=C(NCSC1=NCCS1)c1ccccc1	i	i	-5.3*	i	i	i	i	i	i
CC(C)(C)SCCNC(=O)CSc1ccccc1	i	i	-5*	i	i	84%*	i	i	i
COc1ccc(C(=O)NC2CC2)cc1OC1CCN(Cc2ccc(F)cc2F)CC1	i	i	-5.6*	i	i	i	i	i	i
CCOc1ccc(-n2c(=O)c3sccc3n(CC(=O)NCC3CCCO3)c2=O)cc1 (stereo unspecified)	i	i	i	i	i	.	.	.	.
FC(F)(F)c1cccc(Cc2noc(CN3CCCC(OCc4ccccn4)C3)n2)c1 (stereo unspecified)	i	i	i	i	i	.	.	.	.
CCOc1ccc2ncc(C(=O)c3ccc(OC)cc3)c(N3CCN(CC)CC3)c2c1	i	i	i	i	i	.	.	.	.
Cc1ccccc1Cc1c(C)nc2ncnn2c1C	i	i	-7.8*	i	i	i	i	i	i
COCCN(Cc1ccccc1)C(=O)c1c(C)nn(-c2ccccc2)c1C	i	i	i	i	i	.	.	.	.
Cc1ccc(NC(=O)Nc2ccc(F)cc2)cc1Cl	i	i	-6.1*	i	i	71%*	i	i	i
COc1ccc(NC(=O)Nc2ccc([N+](=O)[O-])cc2)cn1	i	i	i	i	i	.	.	.	.
Cc1cc(C(=O)N2CC=C(c3ccccc3)CC2)c2ccccc2n1	i	i	-4.7*	i	i	i	i	i	i
CCOc1ccc(CO/N=C/c2c(C)[nH]c(=O)[nH]c2=O)cc1	i	i	i	i	i	.	.	.	.
CCN1CCc2nc(NC(=O)C(c3ccccc3)c3ccccc3)sc2C1	i	i	-5.8*	i	i	i	i	i	i
SMILES	MrgX1 allo act	RGS4 pot	MrgX1 antag	MrgX1 ag	RGS4 inh	MrgX1 antag conf	HEK293 Ca flux	HEK293 Ca counter	HEK293 Ca cntr2
CCOc1ccccc1NC(=O)CCC(=O)Nc1ccc2nc(N3CCN(C)CC3)cc(C)c2c1	i	i	-5.1*	i	i	i	i	i	i
CCn1c(/C=C/c2ccc(O)c(O)c2)nc2ccccc2c1=O	i	i	-4.7*	i	i	i	i	i	i
Cc1ccc(Nc2nc(C(=O)N3CCC(C(=O)N4CCN(C)CC4)CC3)cs2)cc1	i	i	-8.2*	i	i	i	i	i	i
COc1ccc(-c2nn(-c3ccccc3)cc2C=O)cc1[N+](=O)[O-]	i	i	i	i	i	.	.	.	.
COc1cccc(-c2nn(C)c3sc(C(=O)N4CCOCC4)cc23)c1	i	i	i	i	i	.	.	.	.
Cc1ccccc1CSc1nnc(-c2cccs2)n1Cc1ccco1	i	i	i	i	i	.	.	.	.
CS(=O)(=O)N(CCc1ccccc1)CC(=O)Nc1ccc(OCc2ccccc2)cc1	i	i	i	i	i	.	.	.	.
Cc1cc(-c2ccccc2)nc(Cl)c1C#N	i	i	i	i	i	.	.	.	.
O=C(c1nc2ccccc2s1)N1CCSCC1	i	i	-10*	i	i	i	i	i	i
COC(=O)c1ccc2c(=O)n(CCCCCC(=O)NCCNC(C)=O)c(=O)[nH]c2c1	i	i	i	i	i	.	.	.	.
COc1cccc(CNC(=O)Cn2cccc2)c1	i	i	-9.8*	i	i	81%*	i	i	i
CC(=O)Nc1ccc(S(=O)(=O)Nc2cc(C)c(-n3nc4ccccc4n3)cc2O)cc1	i	i	-5.2*	i	i	i	i	i	i
O=C(CN1CCN(C(=O)C2CCCO2)CC1)Nc1cc(C(F)(F)F)ccc1Cl (stereo unspecified)	i	i	i	i	i	.	.	.	.
